# Assay results of several laboratories.
# Protocols differ between the studies behind these lines.
# Read-out: cell growth or viability
SMILES,cell line,method,concentration,time,quantity,value
C[C@H](Nc1ccc2c(c1)OCCn1cc(N3C(=O)OC[C@H]3C(F)F)nc1-2)C(N)=O,Detroit 562,ATP luminescence,,5 days,EC50,0.0831 µM
N#CSCCCCOc1ccc2c(-c3ccccc3)cc(=O)oc2c1,HeLa,SRB,,,GI50,25 µM
Cc1nc(Nc2ncc(C(=O)Nc3c(C)cccc3Cl)s2)cc(N2CC[C@H](O)C2)n1,SU-DHL-6,ATP luminescence,10 µM,72 h,inhibition,97%
Cc1cc(=O)oc2cc(OCCCCSC#N)ccc12,HeLa,SRB,,,GI50,1.9 µM
CCOc1ccc(-c2cc(C(=O)O)c(-c3ccc(Cl)cc3)o2)cc1,SK-MEL-2,MTT,,48 h,EC50,72 µM
CCC(=CCc1c(O)cc2c(c1O)C(=O)C[C@@H](c1ccccc1O)O2)CC,HeLa,MTT,15 µM,48 h,inhibition,0.607%
CCOc1ccc(C(=O)CC(SCc2ccc(Cl)cc2)C(=O)O)cc1 (stereo not shown),U2OS,MTT,,48 h,EC50,130 µM
[NH2][Pt]([NH2])([Cl])[Cl],HeLa,SRB,,,GI50,1.9 µM
CCC(=CCc1c(O)cc2c(c1O)C(=O)CC(c1ccc(O)cc1)O2)CC (stereo in doubt),HeLa,MTT,0.781 µM,48 h,inhibition,0.607%
CCOc1ccc(C(=O)CC(SCc2ccc(Cl)cc2)C(=O)OC)cc1 (stereo not shown),SK-MEL-2,MTT,,48 h,EC50,23 µM
